Bioassay records: PubChem BioAssay, several laboratories
NSD2 HMT inh = inhibitors of human histone methyltransferase NSD2. NSD2 peptide methylation, AlphaScreen, 120 min. inhibition, % at 12.5 µM. actives 0.54% (n = 310,000); in the data active = inhibition above about 50%
FGF22 binding = binders of recombinant human FGF22 by thermal shift; Q9HCT0; SYPRO orange fluorescence; percent of sucrose octasulfate shift, DMSO zero; activity (Tm shift, normalised), % at 9.99 µM; actives 1.5% (n = 340,000); AID 651658;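 active = mean Tm shift, scaled 0 neutral to 100 positive control, at about 1.3% or above, every replicate too, limit read from the data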
Target sequence (Q9HCT0 whole entry, looked up): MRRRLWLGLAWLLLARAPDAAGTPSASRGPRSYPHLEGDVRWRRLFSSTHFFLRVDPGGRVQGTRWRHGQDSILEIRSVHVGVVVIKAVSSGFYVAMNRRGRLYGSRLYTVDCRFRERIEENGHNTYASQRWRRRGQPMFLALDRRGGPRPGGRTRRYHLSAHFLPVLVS
SIRT5 block = blocks human SIRT5 desuccinylation of peptide | Q9NXA8 | Purified SirT5, succinyl-peptide AMC, trypsin-coupled fluorescence | inhibition, % at 15 µM | actives 1.1% (n = 330,000); in the data active = inhibition above about 15%
Target sequence (Q9NXA8 whole entry, looked up): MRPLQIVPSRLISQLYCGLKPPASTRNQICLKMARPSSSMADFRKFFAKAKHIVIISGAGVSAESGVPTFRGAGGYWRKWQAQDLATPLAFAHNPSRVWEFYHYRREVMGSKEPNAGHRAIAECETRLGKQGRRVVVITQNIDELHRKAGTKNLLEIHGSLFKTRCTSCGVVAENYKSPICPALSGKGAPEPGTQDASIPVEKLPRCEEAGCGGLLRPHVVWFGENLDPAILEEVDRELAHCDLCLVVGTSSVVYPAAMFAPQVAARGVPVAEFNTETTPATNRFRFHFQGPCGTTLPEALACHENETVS
Casp6 inh = caspase-6 (human) enzyme inhibition | P55212 | actives 0.53% (n = 350,000) | purified caspase-6, Z-VEID-R110 cleavage fluorescence | inhibition, % at 12.5 µM;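 active = mean inhibition across replicates at least about 35%, with every replicate also reaching that limit, limit read from the data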;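 also: 0% = median of neutral control wells and 100% = no fluorescence left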
UCH37 DUB inh = blocks the human deubiquitinase UCH37 | purified proteasome/UCH37, Ub-AMC cleavage fluorescence | inhibition, % (concentration not given with the values) | actives 0.33% (n = 330,000);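 active = mean inhibition over replicate wells above about 20%, limit read from the data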;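 also: 0% = compound-free wells with enzyme and 100% = wells lacking proteasome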
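Material: human UCH37 enzyme supplied as purified proteasome complex / Amount: 0.15 nM proteasome as dispensed / Buffer or medium: pH 7.4 Tris-HCl (50 mM) with ovalbumin, ATP-MgCl2, DTT / Times: preincubation 30 min, reaction 25 min, room temperature / Technique: AMC fluorescence from Ub-AMC cleavage, excitation 355 nm, emission 460 nm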
* hit, by the source's call; / = no result given. In the library only some 2.6% were active in any assay of this set; here they are far more common.

SMILES | NSD2 HMT inh | FGF22 binding | SIRT5 block | Casp6 inh | UCH37 DUB inh
CCC(=O)c1ccc(OCC(=O)NCCC2=CCCCC2)c(OC)c1 | 5 | -1 | -3 | 4 | 1
CC(C)N(C(=O)COC(=O)[C@H](C)NC(=O)c1ccco1)c1ccccc1 | -1 | 0 | 31* | -1 | 1
C[C@@H]1CN([C@@H](C)CO)C(=O)c2cc(NC(=O)C3CCCCC3)ccc2O[C@@H](C)CCCCO[C@H]1CN(C)S(=O)(=O)c1ccccc1 | / | / | 1 | 0 | /
C[C@@H]1CN([C@@H](C)CO)C(=O)c2cc(NS(=O)(=O)c3ccc(Cl)cc3)ccc2O[C@@H](C)CCCCO[C@@H]1CN(C)Cc1ccc2c(c1)OCO2 | / | / | 16* | -3 | /
C[C@@H]1CN([C@H](C)CO)C(=O)CCCn2nncc2CO[C@H]1CN(C)C(=O)c1ccncc1 | / | 0 | -2 | -5 | /
CCc1ccccc1NC(=O)Cn1nnc(-c2cccs2)n1 | 31 | / | / | / | 0
O=C(O)C(Cc1ccccc1)N1C(=O)C2CCCCC2C1=O (configuration not stated) | -6 | 0 | 4 | 0 | 3
COc1ccc(NC(=O)c2cc3cccc(OC)c3oc2=Nc2ccc(C(=O)O)cc2)cc1OC | 13 | 0 | 1 | -2 | 24*
CCOC(=O)c1cnc2ccc(OCC)cc2c1NCCN1CCOCC1 | 1 | 0 | -2 | 4 | -12
CCCCn1nnc(NC(=O)c2ccc(-c3ccccc3[N+](=O)[O-])o2)n1 | 4 | 0 | 0 | 1 | 3
COc1cccc(NC(=O)N(C)C[C@@H]2Oc3cc(/C=C/c4ccccc4)ccc3S(=O)(=O)N([C@@H](C)CO)C[C@@H]2C)c1 | / | 0 | -3 | 2 | /
Cc1cc([N+](=O)[O-])nn1CCCC(=O)NC(C)c1ccccc1 (configuration not stated) | -3 | 0 | 38* | 0 | 2
CNS(=O)(=O)c1cccc(C(=O)OCC(=O)Nc2ccc(N3CCCCC3)cc2)c1 | 3 | 43* | -3 | -1 | 5
CC(C)N(Cc1nccn1C)C(=O)c1cc(COc2ccc3ncccc3c2)on1 | / | 0 | -2 | 0 | 5
c1ccc(CSc2ccc(-c3cccs3)nn2)nc1 | -6 | 44* | 2 | -2 | 1
COc1cccc(-c2ccc3c(c2)[C@@H]2[C@@H](CCN2C(=O)c2ccccc2F)[C@H](CO)N3C)c1 | / | -1 | 20* | -1 | /
C[C@H]1CN([C@@H](C)CO)C(=O)c2cc(NC(=O)CCC(F)(F)F)ccc2O[C@H]1CN(C)C | / | 0 | 17* | 2 | /
CCC1C(=O)N=C(SCC(=O)Nc2nc3ccccc3s2)NC1=O (configuration not stated) | 3 | 0 | 9 | 40* | 9
C[C@H]1CN([C@@H](C)CO)C(=O)c2cc(NC(=O)Nc3ccc(C(F)(F)F)cc3)ccc2O[C@H]1CN(C)S(=O)(=O)c1ccc(Cl)cc1 | / | 0 | 23* | -1 | /
Cc1ccc(OCC(=O)c2c(N)n(C)c(=O)n(C)c2=O)c([N+](=O)[O-])n1 | 16 | 0 | -26 | 35* | 8
C[C@H](CO)N1C[C@H](C)[C@H](CN(C)Cc2ccc(C(F)(F)F)cc2)Oc2ccc(NS(=O)(=O)c3cccs3)cc2C1=O | / | -1 | 16* | 0 | /
Cc1ccc(S(=O)(=O)N(C)C[C@H]2OCCCC[C@@H](C)Oc3ccc(NS(=O)(=O)c4ccc(Cl)cc4)cc3C(=O)N([C@H](C)CO)C[C@H]2C)cc1 | / | 0 | 29* | 2 | /
CC(C(=O)O)N(C(=O)c1ccccc1)c1ccc(F)cc1 (configuration not stated) | / | 0 | 26* | -1 | 4
CO[C@H]1CN(C)C(=O)c2ccc(NC(=O)Nc3cc(Cl)cc(Cl)c3)cc2OC[C@H](C)NC[C@H]1C | / | -1 | -8 | -1 | /
COc1ccc(S(=O)(=O)Nc2ccc3c(c2)C(=O)N([C@@H](C)CO)C[C@@H](C)[C@@H](CN(C)S(=O)(=O)c2ccc(F)cc2)OCCCC[C@@H](C)O3)cc1 | / | -1 | 11 | 1 | /
SMILES | NSD2 HMT inh | FGF22 binding | SIRT5 block | Casp6 inh | UCH37 DUB inh
C[C@H]1CN([C@@H](C)CO)C(=O)c2c(c3ccccc3n2C)-c2ccccc2CO[C@@H]1CN(C)Cc1cccc2c1OCCCO2 | / | -1 | 19* | -1 | /
CCC(=O)N1C[C@H]2[C@@H](c3ccccc31)[C@@H](CO)N2C(=O)CC1CC1 | / | 0 | -1 | 2 | /
CC(C)Oc1ccc(C2C(C#N)=C(N)Oc3c2oc(CO)cc3=O)cc1 (configuration not stated) | -5 | 44* | 1 | 1 | 2
CCOc1ccc(S(=O)(=O)Nc2cc(SCC(=O)O)c(O)c3ccccc23)cc1 | / | 0 | 1 | 88* | 14
CC(=O)Nc1ccc(S(=O)(=O)Oc2cccc(/C=C3\SC(N)=NC3=O)c2)cc1 | -9 | 43* | -5 | 0 | -1
CC(=O)N(C)C[C@@H]1Oc2cc(C#Cc3ccc(F)cc3)ccc2S(=O)(=O)N([C@H](C)CO)C[C@@H]1C | / | 0 | 0 | 0 | /
CCOC(=O)C1CCCN(CCC(=O)Nc2cc(C)cc(C)c2)C1 (configuration not stated) | -2 | 44* | -5 | -2 | -1
CC(NC(=O)Cn1cccc1C(=O)c1ccccc1)c1ccc2c(c1)OCCO2 (configuration not stated) | 4 | 43* | 1 | / | 6
CC1=Nc2ccc(Br)cc2C(c2ccccc2)N1CC(=O)NN (configuration not stated) | -9 | 43* | -4 | -3 | 8
O=C(NN=Cc1ccc2c(c1)OCO2)c1ccc(Cn2cc(Br)c([N+](=O)[O-])n2)o1 | / | / | / | / | 4
Cc1ccc(S(=O)(=O)Nc2cccc3c2O[C@H](CN(C)Cc2ccc(C(=O)Nc4ccccc4N)cc2)[C@@H](C)CN([C@@H](C)CO)C3=O)cc1 | / | 1.4* | / | -3 | /
Cc1cc(/C=C2\NC(=O)NC2=O)c(C)n1-c1ccc(N2CCOCC2)cc1 | 4 | 0 | -12 | -1 | 9
C[C@@H]1CCCCO[C@@H](CN(C)C(=O)c2ccccc2)[C@@H](C)CN([C@@H](C)CO)C(=O)c2cc(NC(=O)CCC(F)(F)F)ccc2O1 | / | 0 | 0 | -2 | /
CCCCN(C)CCCNC(=O)Cn1cc2c(n1)-c1c(oc(C(=O)N3CCCC3)c1C)CC2 | 16 | 1 | / | 6 | /
Cc1cc(C(=O)N/N=C2\CC(=O)CC(C)(C)C2)c2ccccc2n1 | 37 | 43* | 2 | -3 | /
O=C(C1=C[C@H](C2CC2)C[C@H](OCc2ccc(CO)cc2)O1)N1CCCCCCC1 | / | 1 | 0 | 0 | /
CO[C@@H]1CC[C@H]2CCOc3ccc(C#N)cc3C(=O)N(C)C[C@@H](c3ccccc3)CC(=O)N(C)C[C@@H]1O2 | / | 0 | -3 | 4 | /
CC(=O)c1cc(C)c(OCc2cn(CC(=O)c3ccc(O)cc3)nn2)c(C)c1 | / | 0 | 1 | / | /
COC(=O)c1cccc(NC(=S)Nc2cc(Cl)ccc2OC)c1 | -1 | 43* | -3 | 0 | 3
